The list is not random: actives were taken first. Their share in the collection is about 0.72%.
bIAP activator: intestinal alkaline phosphatase (bovine) activation | purified bovine IAP, CDP-star luminescence, 30 min; stronger effect = higher value; fold of DMSO-control signal, blank-subtracted | activation factor at 20 µM | hit rate 0.17% among 200,000 | AID 1016;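 active means activation factor of 2 or more at 20 µM, a signal rise over negative controls twice the positive control's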
hIAP inh: blocks human intestinal alkaline phosphatase; P09923; purified IAP, CDP-Star luminescence, 30 min; inhibition, % at 10 µM; hit rate 0.12% among 330,000; AID 2544;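 active means inhibition reaching a set limit with compound at 10 µM in the primary screen, cut at about 35% in these data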;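 further: plate controls were DMSO wells with enzyme for no effect and no-enzyme buffer wells for full effect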
Target sequence (P09923 whole entry, looked up): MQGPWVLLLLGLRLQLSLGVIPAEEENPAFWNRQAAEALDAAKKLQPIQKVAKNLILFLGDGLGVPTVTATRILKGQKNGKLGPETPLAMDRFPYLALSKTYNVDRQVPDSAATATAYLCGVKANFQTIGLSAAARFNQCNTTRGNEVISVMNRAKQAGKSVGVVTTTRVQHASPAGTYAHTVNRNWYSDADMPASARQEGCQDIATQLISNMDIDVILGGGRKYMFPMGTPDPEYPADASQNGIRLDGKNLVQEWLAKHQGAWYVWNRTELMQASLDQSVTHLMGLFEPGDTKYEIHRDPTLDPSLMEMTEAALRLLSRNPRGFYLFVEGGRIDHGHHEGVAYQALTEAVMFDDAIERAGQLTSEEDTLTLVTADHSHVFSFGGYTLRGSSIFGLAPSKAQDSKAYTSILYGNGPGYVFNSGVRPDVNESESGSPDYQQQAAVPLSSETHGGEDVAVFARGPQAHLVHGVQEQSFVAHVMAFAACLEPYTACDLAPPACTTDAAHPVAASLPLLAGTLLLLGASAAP
hIAP act: human IAP activation; purified human IAP, CDP-Star luminescence, 30 min; stronger effect = higher value; 1 = vehicle-only enzyme, 0 = enzyme-free background; activation factor at 10 µM; hit rate 0.16% among 330,000; AID 2524;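 active means activation factor of the enzyme at least 2-fold when tested at 20 µM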
mIAP act: mouse IAP activation | muIAP, CDP-Star luminescence, 30 min; stronger effect = higher value; 1 = vehicle-only enzyme signal, 0 = enzyme-free wells | activation factor at 10 µM | hit rate 0.24% among 330,000 | AID 2805;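 active means activation factor of at least 2 at 20 µM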
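System: mouse IAP enzyme. Reagent: CDP-Star chemiluminescent phosphatase substrate. Benchmarks: DMSO wells, no-enzyme wells. Times: 30 min enzyme-substrate-compound incubation at room temperature. Detection: luminescence from enzymatic CDP-Star hydrolysis. Doses: test compounds delivered from DMSO solution.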
bIAP inh: blocks bovine intestinal alkaline phosphatase activity; purified bovine IAP, CDP-star luminescence, 30 min; inhibition, % at 20 µM; 190,000 tested, under 10 active;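 active means over 50% inhibition of intestinal alkaline phosphatase at 20 µM in the single-dose screen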
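Assay system – bovine IAP enzyme · Quantity – bovine IAP at 1/65,000,000 final dilution · Detection – CDP-star luminescence signal · Times – 30 min reaction at room temperature · Also added – CDP-star substrate at 30 µM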
mIAP inh: mouse IAP inhibition. purified mouse IAP, CDP-Star luminescence, 30 min. inhibition, % at 10 µM. hit rate 0.2% among 330,000;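 active means inhibition of at least 40% at 10 µM in the primary screen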;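 further: plate controls were DMSO with enzyme for no effect and no enzyme wells for full effect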
Starred values were filed as active, the others as inactive.

`Cc1ccc(NC(=S)NC2CC3CCCC(C2)N3Cc2cccs2)cc1` (centres undefined) gave bIAP activator 2*, hIAP inh -34, hIAP act 1.3, mIAP act 4.2*, bIAP inh -95 and mIAP inh -318.
O=C(Nc1ccc(F)cc1)Nc1csc2ccccc12 was read as hIAP inh -24, hIAP act 1.2, mIAP act 2.3* and mIAP inh -132.
For Cc1cccc(N(CC(N)=O)C2SC(=O)N(c3ccccc3)C2=O)c1 (centres undefined) the results were bIAP activator 1, hIAP inh -3, hIAP act 1, mIAP act 0.82, bIAP inh -4 and mIAP inh 18.
Screening COc1cc(C2c3c(oc4ccc(Cl)cc4c3=O)C(=O)N2Cc2ccco2)cc(OC)c1OC (centres undefined) returned bIAP activator 2.6* and bIAP inh -164.
S=C(Nc1ccccc1Oc1ccccc1)NC1CCCC1 was read as bIAP activator 1, hIAP inh -5, hIAP act 1.1, mIAP act 1.4, bIAP inh -1 and mIAP inh -43.
Fc1cccc(NC(=S)NCc2ccc(Cl)cc2)c1 was read as bIAP activator 0.9, hIAP inh -13, hIAP act 1.1, mIAP act 2.5*, bIAP inh 5 and mIAP inh -150.
Cc1c(Cl)cccc1NC(=O)CCC(=O)N/N=C/c1ccc[nH]1 was read as bIAP activator 0.9, hIAP inh 1, hIAP act 0.99, mIAP act 0.49, bIAP inh 5 and mIAP inh 51*.
`COc1cccc(NC(=O)NCCCSC2CCCCC2)c1` gave bIAP activator 0.8, hIAP inh 12, hIAP act 0.89, mIAP act 2.3*, bIAP inh 16 and mIAP inh -126.
For CCN(CC)C(=O)Cn1cc(C(=O)C(=O)NCc2cccnc2)c2ccccc21 the results were hIAP inh 0, hIAP act 1, mIAP act 0.99 and mIAP inh 1.
COc1ccc(-c2csc(=Nc3ccccc3)n2CCO)cc1 was read as bIAP activator 2*, hIAP inh -3, hIAP act 1, mIAP act 0.91, bIAP inh -95 and mIAP inh 9.
C#CCNC(=O)C1=C[C@@H](C)[C@H](CCCO)[C@@H](OCC)O1 was read as hIAP inh -12, hIAP act 1.1, mIAP act 0.9 and mIAP inh 10.
Screening COc1ccc(NC(=O)c2cc(-c3cc(Cl)ccc3O)n[nH]2)c(OC)c1 returned hIAP inh -36, hIAP act 1.4, mIAP act 0.98 and mIAP inh 2.
`CCCCNC(=O)c1cn(CC)c2ccc(S(=O)(=O)N3CCCC3)cc2c1=O` gave hIAP inh 18, hIAP act 0.82, mIAP act 1 and mIAP inh -2.
Screening COc1cc(C2CC(c3cccnc3)=NN2c2ccc(F)cc2)cc(OC)c1OC (centres undefined) returned bIAP activator 1.4, hIAP inh -18, hIAP act 1.2, mIAP act 2.2*, bIAP inh -39 and mIAP inh -123.
Screening CCCCN(CCCC)CCCNC(=O)C1CC(c2cc(C(F)(F)F)cc(C(F)(F)F)c2)=NO1 (centres undefined) returned hIAP inh -9, hIAP act 1.1, mIAP act 1.1 and mIAP inh -11.
For CC(NC(=S)Nc1cccc(C(F)(F)F)c1)C(C)(C)C (centres undefined) the results were bIAP activator 0.8, hIAP inh -17, hIAP act 1.2, mIAP act 3.7*, bIAP inh 15 and mIAP inh -266.
For COc1cc2c(cc1OC)C(C(=O)Nc1ccc3c(c1)OCCO3)C1c3ccccc3CCN1C2=O (centres undefined) the results were bIAP activator 2.5*, hIAP inh 5, hIAP act 0.95, mIAP act 1.9, bIAP inh -146 and mIAP inh -94.
For CC1Cc2ccccc2N1C(=O)CSc1nnc(Cc2ccccc2)n1CCc1ccccc1 (centres undefined) the results were bIAP activator 5.4* and bIAP inh -442.
Screening CCN(C[C@H]1N[C@@](Cc2ccccc2)(C(=O)OC)[C@H]2C(=O)N(Cc3ccccc3)C(=O)[C@@H]12)C(=O)Nc1ccc(F)cc1 returned hIAP inh 4, hIAP act 0.96, mIAP act 0.94 and mIAP inh 6.
Cc1ccc(-n2cnc3cc(NCc4cccs4)ccc32)cc1 was read as bIAP activator 22*, hIAP inh -3, hIAP act 1, mIAP act 0.98, bIAP inh inactive and mIAP inh 2.
Screening OCCC1CN(Cc2nc3c(s2)CCCC3)CCN1Cc1ccsc1 (centres undefined) returned bIAP activator 1, hIAP inh 8, hIAP act 0.92, mIAP act 1, bIAP inh -3 and mIAP inh -2.
Cc1cccc(OCCCCCn2ccnc2)c1C was read as bIAP activator 3*, hIAP inh 0, hIAP act 1, mIAP act 1.1, bIAP inh -202 and mIAP inh -6.
`NC(=S)NN=Cc1ccc(-c2ccc(S(=O)(=O)Nc3ncccn3)cc2)o1` gave hIAP inh -16, hIAP act 1.2, mIAP act 0.58 and mIAP inh 42*.
For CCOP(=O)(OCC)C(NC(=O)Nc1ccc(Cl)cc1)C(N)=O (centres undefined) the results were bIAP activator 0.9, hIAP inh -2, hIAP act 1, mIAP act 0.95, bIAP inh 13 and mIAP inh 5.
`O=C(NCc1ccco1)c1sc(=S)n2c1[nH]c(=O)c1ccccc12` gave bIAP activator 0.9, hIAP inh 9, hIAP act 0.91, mIAP act 0.6, bIAP inh 12 and mIAP inh 40*.
CCCCSCCCNC(=O)Nc1ccc(CC)cc1 was read as bIAP activator 0.5, hIAP inh -7, hIAP act 1.1, mIAP act 2.5*, bIAP inh 49 and mIAP inh -146.
For COc1ccc(C(=O)N/C(=C\c2ccco2)C(=O)NCCCn2ccnc2)cc1 the results were bIAP activator 0.9, hIAP inh 6, hIAP act 0.94, mIAP act 0.92, bIAP inh 5 and mIAP inh 8.
Screening CCOc1ccc(NC(=O)CC(c2ccccc2)c2ccc(F)cc2)cc1 (centres undefined) returned bIAP activator 0.5, hIAP inh -16, hIAP act 1.2, mIAP act 2.2*, bIAP inh 47 and mIAP inh -117.
`O=C(C1COc2ccccc2O1)N1CCN(S(=O)(=O)c2cc(F)ccc2F)CC1` (centres undefined) gave hIAP inh 10, hIAP act 0.9, mIAP act 0.89 and mIAP inh 11.
Screening CCCCc1ccc(NC(=S)NCc2cccc(OC)c2)cc1 returned bIAP activator 0.9, hIAP inh 11, hIAP act 0.89, mIAP act 2.5*, bIAP inh 11 and mIAP inh -146.

Screening results: PubChem BioAssay, Sanford-Burnham Center for Chemical Genomics
